High-throughput results deposited in PubChem by The Scripps Research Institute Molecular Screening Center.
In the library only some 2.8% were active in any assay of this set; here they are far more common.
PAFAH1B3 inh: PAFAH1B3 (human) inhibition. 340,000 tested, 0.28% active. recombinant PAFAH1B3, FP-rhodamine probe, fluorescence polarization. inhibition, % at 3.39 µM. Q15102. AID 492972;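 active means inhibition above the screen-wide average of all tested compounds plus 3 SD, cut at about 25% in these data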;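 further: 0% = enzyme with DMSO only and 100% = wells lacking PAFAH1B3 protein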
Target sequence (Q15102 whole entry, looked up): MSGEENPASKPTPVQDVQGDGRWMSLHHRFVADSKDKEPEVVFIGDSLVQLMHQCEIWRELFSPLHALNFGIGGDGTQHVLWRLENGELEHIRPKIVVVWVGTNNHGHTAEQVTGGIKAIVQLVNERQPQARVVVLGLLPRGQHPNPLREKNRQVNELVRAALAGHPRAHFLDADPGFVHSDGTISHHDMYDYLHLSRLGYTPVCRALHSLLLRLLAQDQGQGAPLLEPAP
PAFAH1B2 FP inh: PAFAH1B2 (human) inhibition; recombinant PAFAH1B2, FP-rhodamine activity probe, fluorescence polarization; inhibition, % at 3.39 µM; 340,000 tested, 1.2% active;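 active means inhibition above the mean of all tested compounds plus 3 SD, cut at about 24% in these data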;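 further: 0% = enzyme with DMSO and 100% = wells lacking PAFAH1B2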
Target sequence (P68402 whole entry, looked up): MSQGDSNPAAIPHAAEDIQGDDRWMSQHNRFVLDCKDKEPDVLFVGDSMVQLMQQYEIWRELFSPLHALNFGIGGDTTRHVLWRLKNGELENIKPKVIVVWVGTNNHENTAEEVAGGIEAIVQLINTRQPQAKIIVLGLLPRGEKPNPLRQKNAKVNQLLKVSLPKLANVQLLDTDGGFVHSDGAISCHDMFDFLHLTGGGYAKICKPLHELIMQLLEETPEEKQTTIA
ASAP1 inh: blocks human ASAP1-stimulated Arf1 GTP hydrolysis; Q9ULH1; 360,000 tested, 0.19% active; inhibition, % at 16.5 µM; AID 624377; GDP FP detection; in the data active means inhibition above about 25%;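 further: 0% = vehicle with enzyme and substrate and 100% = no enzyme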
pPAFAH inh: pPAFAH (human) enzyme inhibition | Q13093 | recombinant pPAFAH, FP-rhodamine probe fluorescence polarization | inhibition, % at 3.39 µM | 330,000 tested, 1.5% active | AID 463082;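 active means inhibition above the mean inhibition across the screen plus 3 SD, cut at about 25% in these data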;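 further: inhibitors block binding of the rhodamine activity-based probe so polarization drops; 0% = enzyme with DMSO and 100% = wells lacking pPAFAH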
PAFAH2 FP inh: inhibitors of human PAFAH2 | recombinant PAFAH2, FP-rhodamine activity probe, fluorescence polarization | inhibition, % at 3.39 µM | 340,000 tested, 0.99% active | AID 492956;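 active means inhibition above the mean over all tested compounds plus 3 SD, cut at about 30% in these data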;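 further: inhibitors block probe labeling of enzyme so polarization drops; 0% = enzyme with DMSO and 100% = wells lacking PAFAH2 protein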
ARFGAP1 inh: inhibitors of rat ARFGAP1 | Q62848 | Arfgap1-stimulated ARF1 GTP hydrolysis, GDP FP detection | inhibition, % at 16.5 µM | 360,000 tested, 0.26% active;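 active means inhibition above a per-plate limit, mean inhibition of low control wells plus 3 SD, cut at about 25% in these data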;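 further: 0% = DMSO wells with enzyme and 100% = wells lacking Arfgap1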
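Assay system: purified rat His6-Arfgap1 residues 1-136 (GAP domain); Reagent: human Δ17 ARF1 bound to GTP; Dosing: 16.5 µM single point, 1.26% DMSO; Times: GTP hydrolysis reaction 2 h at 25 °C; Signal: FP, GDP Alexa 633 tracer displaced from anti-GDP antibody, 620/688 nm; Measure: % inhibition from polarization.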
PAFAH2 confirm: PAFAH2 (human) inhibition, confirmed | shares compounds with PAFAH2 FP inh | 2,300 tested, 65% active | inhibition, % at 3.39 µM | recombinant PAFAH2, FP-rhodamine activity probe, fluorescence polarization;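 active means mean inhibition over three repeats above a set limit taken from the earlier primary screen, cut at about 30% in these data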;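 further: inhibitor blocks binding of rhodamine activity probe so polarization falls; 0% = enzyme with DMSO and 100% = wells lacking PAFAH2 protein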
Active calls of the source: *; . = no result shown; ! = repeats disagree.

SMILES	PAFAH1B3 inh	PAFAH1B2 FP inh	ASAP1 inh	pPAFAH inh	PAFAH2 FP inh	ARFGAP1 inh	PAFAH2 confirm
COc1ccc(-c2cc(C(=O)N3CCN(c4cccc(C)c4C)CC3)c3ccccc3n2)cc1OC	-6.8	-2.5	.	-1.0	-6.6	.	.
O=C(COC(=O)c1ccccc1)Nc1ccc(Cl)cn1	7.4	0.2	8.6	1.6	45.8*	11.3	49.2*
O=C(OCc1nnc(-c2ccccc2)o1)c1ccc(CO)cc1	7.7	0.1	2.6	1.7	54.8*	-12.3	56.4*
CC(=O)c1ccc(OCC(=O)Nc2ccc3c(c2)CCC3)cc1	8.7	7.4	-1.3	0.2	6.4	10.7	.
CC1CC1C(=O)OCC(=O)Nc1cc(S(=O)(=O)N2CCCCC2)ccc1Cl (centres undefined)	7.2	6.6	-20.0	8.2	72.3*	-0.7	60.2*
Cc1cccc(C(=O)OCC(=O)NN2C(=O)NC3(CCCCC3)C2=O)c1	2.2	0.1	9.2	24.0	29.3	-3.3	.
Nc1nc(-c2cc(-c3ccccc3)no2)cs1	0.7	0.0	5.2	4.5	7.9	5.8	.
O=C(NCCCN1CCC(Cc2ccccc2)CC1)c1ccc(CS(=O)c2ccccc2Cl)o1 (centres undefined)	.	.	-4.8	.	.	9.8	.
O=C(NCc1ccc(F)cc1)C(=O)NCC1OCCN1S(=O)(=O)c1cc(F)ccc1F (centres undefined)	.	.	1.1	.	.	10.1	.
CC(=O)Nc1cccc(NC(=O)Cc2cccs2)c1	8.8	-2.0	5.6	10.5	1.4	-5.9	.
O=C(OCC(=O)N1CCc2ccccc21)c1ccccc1	-0.1	0.6	-3.8	1.1	47.3*	8.5	37.6*
Cc1csc(-c2nc3ccccc3n2C(C)c2nc3ccccc3[nH]2)c1 (centres undefined)	.	.	7.2	.	.	-14.2	.
OC(CCCN1CCCCC1)(c1ccccc1)c1ccc(C(F)(F)F)cc1 (centres undefined)	0.6	0.7	-0.2	.	4.5	-1.6	.
COc1cc(N)c(Cl)cc1C(=O)OCC(=O)N1CCCC1	1.8	2.2	5.0	3.4	-4.1	3.4	.
Nn1c(SCC(=O)NCC2CCCO2)nnc1-c1ccc(OC(F)F)cc1 (centres undefined)	-4.1	2.0	3.5	-8.7	3.3	13.0	.
COCC(C)n1c(SCC(=O)NC(=O)NC2CCCC2)nc2ccccc2c1=O (centres undefined)	-0.2	-1.6	8.3	4.3	-2.2	6.0	.
CCc1ccc(NC(=O)COC(=O)/C=C/c2ccco2)cc1	3.0	2.2	8.1	15.2	73.2*	-15.9	73.4*
O=C(CNc1cccc2ccccc12)N/N=C/C=C/c1ccco1	10.9	6.8	11.3	9.7	5.8	8.1	.
Cc1ccsc1C(=O)OCC(=O)Nc1cccc(S(=O)(=O)N2CCOCC2)c1	-4.5	-2.5	5.0	5.9	76.8*	1.3	57.9*
Cc1sc2nc(SCC(=O)Nc3cccc(S(N)(=O)=O)c3)[nH]c(=O)c2c1C	6.2	2.8	10.8	9.7	35.3*	-2.1	15.9
NC(=O)c1sc2nc3c(c(-c4ccco4)c2c1N)CCC3	24.0	8.6	-4.4	20.1	43.8*	-9.7	6.8
O=C(NCCC1CCCCN1S(=O)(=O)c1ccccc1)C(=O)Nc1ccc(F)cc1 (centres undefined)	5.8	3.9	-5.2	-0.5	6.3	12.6	.
O=C(O)CC/C(=N\Nc1ccccc1[N+](=O)[O-])c1cccs1	9.3	0.8	.	12.3	3.2	.	.
Cc1cc(NC(=O)CCC(=O)N(CC(=O)NCC2CCCO2)c2ccc(C)c(C)c2)no1 (centres undefined)	0.6	-2.0	-7.5	4.2	-8.4	-4.9	.
Cc1[nH]c2ccccc2c1C(C#N)(C#N)C1C(=O)c2ccccc2C1=O	8.3	8.6	-1.0	12.6	31.0*	8.5	28.0
O=S(=O)(c1ccccc1)N1CCC(O)(CSc2ccc(Cl)cc2)CC1	3.0	17.1	-5.9	6.7	8.3	14.8	.
CC1=C(C(=O)N(C)C)CC(CC(=O)NCCCCc2ccccc2)C(=O)N1CCCN1CCCC1=O (centres undefined)	.	.	-13.0	.	.	2.4	.
COc1cc(/C=C/C(=O)OCC(=O)NCc2ccco2)ccc1OCC#N	14.3	2.4	-3.4	5.0	43.7*	-6.0	37.0*
